These results are taken from ChEMBL document CHEMBL4602714, “Strategic Incorporation of Polarity in Heme-Displacing Inhibitors of Indoleamine-2,3-dioxygenase-1 (IDO1)” (ACS Med Chem Lett, 2020).

Data set [1] in a line: Unbound intrinsic clearance in rat hepatocytes incubated for 120 mins by LC-MS/MS analysis. The data set is classed as ADME, cell-based, Hepatocyte. Conditions: 2 h.
A short description of data set [2]: Unbound intrinsic clearance in human hepatocytes incubated for 120 mins by LC-MS/MS analysis. The class given is ADME, cell-based, Hepatocyte. Conditions: 2 h.
Data set [3] in a line: MRT in Wistar Han rat at 0.05 mg/kg, iv administered using cassette dosing by LC-MS/MS analysis. The settings on record: in vivo. The class given is ADME, organism-based. In short, it runs like this: (§1)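 Rat cassette PK: single IV dose of 0.05 mg/kg at 1 mL/kg, vehicle DMSO/PEG400/H2O 20/60/20, animals fasted. Reported values are the geometric mean of n = 2 or more.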
The nature of data set [4]: Unbound volume of distribution in Wistar Han rat at 0.5 mg/kg, iv or 1 mg/kg, po by LC-MS/MS analysis. The class given is ADME, organism-based. Conditions: in vivo. In short, it runs like this:
(§2)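 Rat 2 × 2 PK: IV arm at 0.5 mg/kg (1 mL/kg) and PO arm at 1 mg/kg (2 mL/kg), both in DMSO/PEG400/H2O 20/60/20. Reported values are the geometric mean of n = 2 or more.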

Data set [5] in a line: Intrinsic clearance in Wistar Han rat at 0.5 mg/kg, iv or 1 mg/kg, po by LC-MS/MS analysis. The class given is ADME, organism-based. The settings on record: in vivo. Put shortly: as §2
Data set [6] can be described thus: MRT in Wistar Han rat at 0.5 mg/kg, iv or 1 mg/kg, po by LC-MS/MS analysis. The class given is ADME, organism-based. The settings on record: in vivo. In short, it runs like this:
as §2

The nature of data set [7]: Drug metabolism in human liver microsomes assessed as oxidation of n-propyl group at 30 uM incubated up to 45 mins in presence of NADPH by MetID based LC/MS analysis. The class given is ADME, Microsome. The settings on record: 0.75 h. For orientation: Liver microsomes are a subcellular fraction often used to study metabolism.
Data set [8] in a line: Unbound volume of distribution in Wistar Han rat at 0.05 mg/kg, iv administered using cassette dosing by LC-MS/MS analysis. Conditions: in vivo. The data set is classed as ADME, organism-based. Put shortly: as §1
Data set [9] in a line: Drug metabolism in rat liver microsomes assessed as oxidation of n-propyl group at 30 uM incubated up to 45 mins in presence of NADPH by MetID based LC/MS analysis. The class given is ADME, Microsome. The settings on record: 0.75 h.
Data set [10] is described as follows: Volume of distribution in Wistar Han rat at 0.05 mg/kg, iv administered using cassette dosing by LC-MS/MS analysis. The data set is classed as ADME, organism-based. Conditions: in vivo. In short, it runs like this:
as §1

Data set [11] can be described thus: Clearance in Wistar Han rat at 0.05 mg/kg, iv administered using cassette dosing by LC-MS/MS analysis. The data set is classed as ADME, organism-based. Conditions: in vivo. In short, it runs like this: as §1
The nature of data set [12]: Unbound clearance in Wistar Han rat at 0.05 mg/kg, iv administered using cassette dosing by LC-MS/MS analysis. Conditions: in vivo. The class given is ADME, organism-based. In short, it runs like this: as §1
A short description of data set [13]: Drug metabolism in human hepatocytes assessed as oxidation of n-propyl group with aryl amide bond cleavage at 30 uM incubated up to 90 mins in presence of NADPH by MetID based LC/MS analysis. The class given is ADME, cell-based, Hepatocyte. Conditions: 1.5 h.
The nature of data set [14]: Intrinsic clearance in Wistar Han rat at 0.05 mg/kg, iv administered using cassette dosing by LC-MS/MS analysis. The class given is ADME, organism-based. Conditions: in vivo. Put shortly:
as §1

What is called MRT is the average time that molecules of a dose stay in the body. Broadly, the Vd is the apparent volume that relates the amount in the body to the concentration in plasma or blood. Read a high Vd as wide distribution into tissue. A word on the clearance: it is the volume of plasma or blood freed of the substance per unit of time. Read a low clearance as inefficient removal.

For the compound `O=C(Nc1ccc(C2(C(=O)Nc3ccc(F)cc3)COC2)nc1)c1cccc(Cl)c1`, the results for the CL free in [1] and in data set [2] were < 84 mL/min/kg and < 44 mL/min/kg, respectively. This compound came in with an MRT in [3] of 3.2 h.

As for `O=C(Nc1ccc(C2(C(=O)Nc3ccc(Cl)nc3)CCC2)cc1)c1cccc(Cl)c1`, the CL free in data set [1] was found to be 500 mL/min/kg; in data set [2] it was 1900 mL/min/kg.

For the compound `O=C(Nc1ccc(C2(C(=O)Nc3ccc(F)cc3)CCC2)cn1)c1cccc(Cl)c1`, the CL free is 830 mL/min/kg in data set [1] and 1300 mL/min/kg in data set [2]. Besides, the Vdu in [4] was 2200 L/kg. Further, in data set [5], the CL was found to be 4500 mL/min/kg. The same compound displayed an MRT in data set [6] of 5 h.

On to `CCCNC(=O)C1(c2ccc(NC(=O)c3cccc(Cl)c3)cc2)CCC1`, for which the Drug metabolism result in data set [7], in data set [9] and in [13] was “Metabolite_Detected” each time. For the same compound, the CL free is 7200 mL/min/kg in data set [1], 870 mL/min/kg in [2] and 4100 mL/min/kg in data set [12]. The compound also had a Vdu in [8] of 180 L/kg. In data set [3], this compound returned an MRT of 0.7 h. This compound also displayed a Vd in [10] of 4.9 L/kg. For the same compound, the clearance in data set [11] came to 110 mL/min/kg.

In the case of `CCCNC(=O)C1(c2ccc(NC(=O)c3ccc(F)c(C)c3)cc2)CCC1`, the figures for the CL free in data set [1] and in [2] were 6200 mL/min/kg and 560 mL/min/kg, respectively.

Take `O=C(Nc1ccc(C2(C(=O)Nc3ccc(F)cc3)CCC2)cc1)c1cccc(Cl)c1`: the CL free in [1] and in [2] was 2000 mL/min/kg each time. In data set [8], this compound registered a Vdu of 1100 L/kg. For the same compound, in data set [3], the MRT stood at 4.3 h. The compound also displayed a CL in [14] of 6000 mL/min/kg.

In the case of `O=C(Nc1ccc([C@]2(C(=O)Nc3ccc(F)cc3)C[C@@H](O)C2)cc1)c1cccc(Cl)c1`, the CL free was < 280 mL/min/kg in data set [1] and 350 mL/min/kg in data set [2]. The Vdu in data set [8] was determined as 99 L/kg. In [3], this compound displayed an MRT of 3.2 h. The compound also yielded a CL in [14] of 590 mL/min/kg.

Regarding `O=C(Nc1ccc(C2(C(=O)Nc3ccc(F)cc3)COC2)cc1)c1cccc(Cl)c1`, the CL free in [1] stood at 250 mL/min/kg; in [2], 420 mL/min/kg. Also, in data set [8], the Vdu came to 420 L/kg. Besides, the MRT in [3] is 4.8 h. Also, the CL in data set [14] was found to be 1600 mL/min/kg.

On to `O=C(Nc1ccc(C2(C(=O)NC3CCOCC3)CCC2)cc1)c1cccc(Cl)c1`, for which the CL free in data set [1] was 1700 mL/min/kg; in data set [2], 390 mL/min/kg.
